Screening data from PubChem.
A selection: hits, their analogues and other compounds. The true share with any hit is near 0.62%.
AP ELISA ortho: alternative complement pathway inhibitors, primary screen, biochemical, ELISA, human serum, orthogonally pooled compounds | actives 0.08% (n = 62,000) | LPS-coated ELISA, C3 deposition; tested in compound mixtures | inhibition, % at 5 µM | AID 1235, 2008;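 active = inhibition above 30% in each of the two pooled mixtures holding the compound, so the lower value exceeds 30%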
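Test system: human serum complement alternative pathway, C3 deposition onto LPS / Medium: Mg2+-EGTA GVB++ buffer containing human serum at 1:15 dilution / Probe or stimulus: Plate-bound LPS / Times: 1 h at 37 °C / Signal: ELISA with HRP anti-human C3 antibody, TMB substrate, absorbance 450 nm / Measure: percent inhibition / Repeats: two pool placements per compound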
HePTP inhibitor: inhibitors of human HePTP phosphatase, primary screen, biochemical, absorbance, leukemia target; Tyrosine-protein phosphatase non-receptor type 7 (Homo sapiens), P35236; recombinant HePTP phosphatase activity, OD absorbance; inhibition, % at 20 µM; actives 0.64% (n = 110,000); in the data active = inhibition above about 50%
Target sequence (P35236 whole entry, looked up): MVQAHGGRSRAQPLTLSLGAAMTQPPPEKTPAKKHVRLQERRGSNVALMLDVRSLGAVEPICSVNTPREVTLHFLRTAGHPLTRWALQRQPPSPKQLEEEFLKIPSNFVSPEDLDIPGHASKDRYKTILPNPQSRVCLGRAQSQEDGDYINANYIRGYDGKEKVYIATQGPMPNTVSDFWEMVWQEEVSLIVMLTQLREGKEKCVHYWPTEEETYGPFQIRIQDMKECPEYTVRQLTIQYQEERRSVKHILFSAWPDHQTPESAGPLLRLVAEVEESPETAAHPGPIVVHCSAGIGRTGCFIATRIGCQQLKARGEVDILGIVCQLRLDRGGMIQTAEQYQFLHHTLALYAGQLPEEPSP
A340 absorber: compound light absorbance at 340 nm, profiling panel, artefact control, biochemical, MLSMR library, data from PS, PMK, MK assays; AID 708, 2007; 65,000 tested, under 10 active; fold change at 10 µM; compound absorbance at 340 nm, fold over control;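 active = at 10 µM dose, initial 340 nm absorbance at least 2 fold that of control wells; inactive = change under 2 fold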;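 note: initial absorbance extrapolated from kinetic A340 decline of NADH oxidation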
A number is an active result; ! = not confirmed by another sample.

Screening CCc1ccc(S(=O)(=O)Nc2ccc(NC(C)=O)cc2)cc1 returned HePTP inhibitor 102.7.
For CCOC(=O)C1=C(C)N=c2s/c(=C\c3cccs3)c(=O)n2C1c1ccc(OC)cc1 (stereo unspecified) the results were HePTP inhibitor inactive.
`CC(C)COc1ccc(C(=O)N2c3ccccc3CC2C)cc1` (stereo unspecified) gave HePTP inhibitor inactive.
Screening O=C(N/N=C\c1ccc(Cl)cc1Cl)c1cccc2cc[nH]c12 returned HePTP inhibitor inactive.
`CC(C)c1ccc2oc(=O)cc(CN3CCN(c4ccc(F)cc4)CC3)c2c1` gave AP ELISA ortho 39.6, HePTP inhibitor inactive and A340 absorber inactive.
CC(=O)N1C(=O)/C(=C2\SC(=S)N(c3cccc(Br)c3)C2=O)c2ccccc21 was read as HePTP inhibitor inactive.
`Cc1cc(C)nc(/N=C(/N)Nc2ccc(Cl)cc2[N+](=O)[O-])n1` gave HePTP inhibitor inactive.
For CCN(CC)CCSc1nc(O)c(C(C)C)c(=O)n1-c1ccccc1 the results were HePTP inhibitor inactive.
`CCOc1cc(C=O)ccc1OCCN1CCOCC1` gave HePTP inhibitor inactive.
For N#CC(C#N)=NNc1ccc(O)c(C(=O)O)c1 the results were HePTP inhibitor 69.
Screening COc1ccc(C(=O)N=Nc2c(O)n(CN3CCCC3)c3ccc(Br)cc23)cc1 returned HePTP inhibitor inactive.
Screening CCOC(=O)C1=C(C)NC(=S)NC1c1cccc(Br)c1 (stereo unspecified) returned HePTP inhibitor inactive.
CC1CCc2c(sc(NC(=O)c3cc([N+](=O)[O-])ccc3Cl)c2C(N)=O)C1 (stereo unspecified) was read as HePTP inhibitor inactive.
For CCOc1ccccc1NC(=O)CN(c1ccccc1Cl)S(C)(=O)=O the results were HePTP inhibitor inactive.
For CCNc1nc(NCC)nc(OCCNS(=O)(=O)c2cc(C)ccc2C)n1 the results were AP ELISA ortho inactive, HePTP inhibitor inactive and A340 absorber inactive.
For O=C(Nc1ccccc1F)c1cc(-c2ccco2)nc2ccccc12 the results were HePTP inhibitor inactive.
Screening Cc1nn(-c2ccccc2)c(C)c1Sc1ccc(Cl)cc1 returned HePTP inhibitor 103.6.
Screening O=C(O)CN1C(=O)/C(=C2\SC(=S)N(/N=C/c3cc([N+](=O)[O-])ccc3O)C2=O)c2ccccc21 returned HePTP inhibitor 102.3.
`O=C(CSc1nc2ccc([N+](=O)[O-])cc2[nH]1)Nc1ccc2c(c1)OCO2` gave HePTP inhibitor inactive.
COc1cc(/C=C2\C(=O)NC(=S)N(c3ccc(Br)cc3)C2=O)ccc1OCC(=O)O was read as HePTP inhibitor inactive.
`Cc1ccc(C(=O)Nc2ccc(-c3nc4cc5ccccc5cc4[nH]3)cc2)cc1[N+](=O)[O-]` gave HePTP inhibitor 56.
For O=C1OC(c2ccc(Cl)cc2)=C/C1=C\c1ccc2c(c1)OCO2 the results were HePTP inhibitor inactive.
Screening O=C(O)c1cc(-c2ccc(/C=N/Nc3ccc([N+](=O)[O-])cn3)o2)ccc1Cl returned HePTP inhibitor inactive.
`COc1cccc(C(=O)NC2CCN(C(=O)N3CCCCC3)CC2)c1` gave AP ELISA ortho inactive, HePTP inhibitor inactive and A340 absorber inactive.
For CC(=O)NC1CCN(C(=O)N2CCCC2)CC1 the results were AP ELISA ortho 37.2, HePTP inhibitor inactive and A340 absorber inactive.
For C#CCn1cc(/C=C2\C(=O)NC(=O)N(c3ccc(C)cc3)C2=O)c2ccccc21 the results were HePTP inhibitor 85.4.
Cc1ccc(OCC(=O)N2CCN(c3ccccc3)CC2)c(C)c1 was read as HePTP inhibitor inactive.
For CCNc1nc(NC(C)C)nc(OCCNS(=O)(=O)c2cc(C)ccc2C)n1 the results were AP ELISA ortho 31.9, HePTP inhibitor inactive and A340 absorber inactive.
COc1ccc(-c2nc(Cc3ccc(OC)c(OC)c3)no2)cc1 was read as HePTP inhibitor inactive.
`COc1cc(/C=N/Nc2ccc3ccccc3n2)cc(Br)c1O` gave HePTP inhibitor inactive.
CN1CCN(C(=O)CC23CC4CC(CC(C4)C2)C3)CC1 was read as AP ELISA ortho inactive, HePTP inhibitor 103.9! and A340 absorber inactive.
`CC(C)C(=O)Nc1ccc(Oc2ccc(Cl)cc2)cc1` gave HePTP inhibitor inactive.
`COc1ccc(NC(=O)c2ccc(C)c([N+](=O)[O-])c2)cc1` gave HePTP inhibitor inactive.
For Cc1onc(-c2ccccc2)c1C(=O)N1CCCc2ccccc21 the results were AP ELISA ortho 32, HePTP inhibitor inactive and A340 absorber inactive.
Screening Cc1cc(OCC(O)CNC(C)C)cc(C)c1Cl (stereo unspecified) returned HePTP inhibitor inactive.
`COc1cccc(/C=C2\SC(=S)N(NC(=O)c3ccccc3)C2=O)c1` gave HePTP inhibitor inactive.
